Assays:
Format in all cases: cell-based
[1] = Cytotoxicity against human KBV cells assessed as cell survival at 10 uM after 72 hrs by MTT assay relative to control; conditions: read-out: Survival
Method in brief: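 KBV (Pgp-overexpressing MDR line) grown in DMEM/10% FCS, kept in 10 nM paclitaxel; seeded, compound (DMSO stock) added next day, 72 h; MTT 2 h, formazan in DMSO, A570 gives survival vs DMSO solvent control; n = 1-3 independent experiments, mean ± SD.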

[2] = target: T1, ATP-dependent translocase ABCB1 (Homo sapiens, UniProt P08183); assay: Reversal of P-gp-mediated multidrug resistance in human KBV cells assessed as potentiation of paclitaxel-induced cytotoxicity by measuring cell survival at 10 uM after 72 hrs by MTT assay (reference value: 104 +/- 8%)
T1 sequence (P08183 whole entry): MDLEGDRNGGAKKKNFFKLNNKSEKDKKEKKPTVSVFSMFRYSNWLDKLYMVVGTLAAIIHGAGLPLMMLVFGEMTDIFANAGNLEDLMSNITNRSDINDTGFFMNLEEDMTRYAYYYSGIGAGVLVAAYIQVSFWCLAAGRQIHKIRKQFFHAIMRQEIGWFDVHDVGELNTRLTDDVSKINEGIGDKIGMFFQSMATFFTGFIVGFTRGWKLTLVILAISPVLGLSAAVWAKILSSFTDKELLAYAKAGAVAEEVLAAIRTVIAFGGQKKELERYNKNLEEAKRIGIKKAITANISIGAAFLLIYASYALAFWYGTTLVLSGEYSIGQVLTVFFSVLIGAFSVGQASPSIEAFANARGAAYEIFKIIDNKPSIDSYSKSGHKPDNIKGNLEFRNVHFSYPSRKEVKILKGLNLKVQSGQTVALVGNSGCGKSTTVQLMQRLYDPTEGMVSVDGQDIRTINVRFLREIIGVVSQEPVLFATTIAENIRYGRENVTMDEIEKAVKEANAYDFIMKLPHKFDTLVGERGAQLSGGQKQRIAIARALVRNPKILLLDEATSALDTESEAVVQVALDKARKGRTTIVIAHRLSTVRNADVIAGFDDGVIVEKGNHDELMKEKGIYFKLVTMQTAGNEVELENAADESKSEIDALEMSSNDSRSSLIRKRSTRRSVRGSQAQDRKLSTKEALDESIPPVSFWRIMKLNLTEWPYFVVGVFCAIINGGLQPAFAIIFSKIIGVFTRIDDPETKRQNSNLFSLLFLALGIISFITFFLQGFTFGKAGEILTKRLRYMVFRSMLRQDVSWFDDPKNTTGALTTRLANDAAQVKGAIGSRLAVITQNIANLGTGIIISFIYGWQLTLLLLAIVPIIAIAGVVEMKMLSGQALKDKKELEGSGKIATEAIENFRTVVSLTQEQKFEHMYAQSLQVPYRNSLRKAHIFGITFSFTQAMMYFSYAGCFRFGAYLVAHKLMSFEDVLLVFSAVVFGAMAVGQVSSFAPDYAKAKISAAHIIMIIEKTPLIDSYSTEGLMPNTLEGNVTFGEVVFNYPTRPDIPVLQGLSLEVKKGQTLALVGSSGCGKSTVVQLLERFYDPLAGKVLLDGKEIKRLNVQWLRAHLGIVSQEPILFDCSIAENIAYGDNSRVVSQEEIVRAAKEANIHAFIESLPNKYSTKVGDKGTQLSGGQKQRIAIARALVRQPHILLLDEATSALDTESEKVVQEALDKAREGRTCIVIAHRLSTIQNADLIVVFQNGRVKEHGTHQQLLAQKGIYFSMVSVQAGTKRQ

[3] = target: T1, ATP-dependent translocase ABCB1; assay: Reversal of P-gp-mediated multidrug resistance in human KBV cells assessed as potentiation of paclitaxel-induced cytotoxicity by measuring cell survival at 5 uM after 72 hrs by MTT assay (reference value: 104 +/- 8%)

Row | Compound | viability at 72 h, 10 µM [1] [%] | Survival [2] [%] | Survival [3] [%]
1 | CC(C)(O)[C@@H]1CC[C@@](C)([C@H]2CC[C@]3(C)[C@@H]2[C@H](O)C[C@@H]2[C@@]4(C)CC[C@H](O)C(C)(C)[C@@H]4CC[C@]23C)O1 | 111 | 104 | 
2 | CC(C)(O)[C@H]1CC[C@@](C)([C@H]2CC[C@]3(C)[C@@H]2[C@H](O)C[C@@H]2[C@@]4(C)CC[C@H](NC(=O)CCCCCN)C(C)(C)[C@@H]4CC[C@]23C)O1 | 86 | 91 | 91
3 | CC(C)(O)[C@@H]1CC[C@@](C)([C@H]2CC[C@]3(C)[C@@H]2[C@H](O)C[C@@H]2[C@@]4(C)CC[C@H](NC(=O)CCCN)C(C)(C)[C@@H]4CC[C@]23C)O1 | 105 | 102 | 111
4 | CC(C)(C)OC(=O)Nc1ccc(C(=O)N[C@H]2CC[C@]3(C)[C@H]4C[C@@H](O)[C@@H]5[C@@H]([C@]6(C)CC[C@H](C(C)(C)O)O6)CC[C@@]5(C)[C@]4(C)CC[C@H]3C2(C)C)cc1 | 77 | 46 | 54
5 | CC(C)(O)[C@H]1CC[C@@](C)([C@H]2CC[C@]3(C)[C@@H]2[C@H](O)C[C@@H]2[C@@]4(C)CC[C@H](NC(=O)CCCCCCCN)C(C)(C)[C@@H]4CC[C@]23C)O1 | 80 | 38 | 84
6 | CC(C)(O)[C@@H]1CC[C@@](C)([C@H]2CC[C@]3(C)[C@@H]2[C@H](O)C[C@@H]2[C@@]4(C)CC[C@H](N)C(C)(C)[C@@H]4CC[C@]23C)O1 | 91 | 88 | 102
7 | CC(C)(O)[C@@H]1CC[C@@](C)([C@H]2CC[C@]3(C)[C@@H]2[C@H](O)C[C@@H]2[C@@]4(C)CC[C@H](NC(=O)CN)C(C)(C)[C@@H]4CC[C@]23C)O1 | 90 | 115 | 98
8 | CC(C)(O)[C@H]1CC[C@@](C)([C@H]2CC[C@]3(C)[C@@H]2[C@H](O)C[C@@H]2[C@@]4(C)CC[C@H](NC(=O)CN)C(C)(C)[C@@H]4CC[C@]23C)O1 | 103 | 49 | 99
9 | CC(C)(C)OC(=O)NCCCC(=O)N[C@H]1CC[C@]2(C)[C@H]3C[C@@H](O)[C@@H]4[C@@H]([C@]5(C)CC[C@H](C(C)(C)O)O5)CC[C@@]4(C)[C@]3(C)CC[C@H]2C1(C)C | 67 | 34 | 48
10 | CC(C)(O)[C@@H]1CC[C@@](C)([C@H]2CC[C@]3(C)[C@@H]2[C@H](O)C[C@@H]2[C@@]4(C)CC[C@H](NC(=O)c5cccnc5)C(C)(C)[C@@H]4CC[C@]23C)O1 | 91 | 61 | 115
11 | CC(C)(O)[C@H]1CC[C@@](C)([C@H]2CC[C@]3(C)[C@@H]2[C@H](O)C[C@@H]2[C@@]4(C)CC[C@H](NC(=O)c5ccc(N)cc5)C(C)(C)[C@@H]4CC[C@]23C)O1 | 75 | 47 | 77
12 | CCCCCC(=O)N[C@H]1CC[C@]2(C)[C@H]3C[C@@H](O)[C@@H]4[C@@H]([C@]5(C)CC[C@@H](C(C)(C)O)O5)CC[C@@]4(C)[C@]3(C)CC[C@H]2C1(C)C | 98 | 44 | 78
13 | CC(C)(C)OC(=O)NCC(=O)N[C@H]1CC[C@]2(C)[C@H]3C[C@@H](O)[C@@H]4[C@@H]([C@]5(C)CC[C@H](C(C)(C)O)O5)CC[C@@]4(C)[C@]3(C)CC[C@H]2C1(C)C | 95 | 42 | 48
14 | CC(C)(O)[C@@H]1CC[C@@](C)([C@H]2CC[C@]3(C)[C@@H]2[C@H](O)C[C@@H]2[C@@]4(C)CC[C@H](NC(=O)CCCCCN)C(C)(C)[C@@H]4CC[C@]23C)O1 | 79 | 101 | 105
15 | CC(C)(C)OC(=O)NCCCCCCCC(=O)N[C@H]1CC[C@]2(C)[C@H]3C[C@@H](O)[C@@H]4[C@@H]([C@]5(C)CC[C@H](C(C)(C)O)O5)CC[C@@]4(C)[C@]3(C)CC[C@H]2C1(C)C | 106 | 39 | 54
16 | CC(C)(C)OC(=O)NCCCCCC(=O)N[C@H]1CC[C@]2(C)[C@H]3C[C@@H](O)[C@@H]4[C@@H]([C@]5(C)CC[C@@H](C(C)(C)O)O5)CC[C@@]4(C)[C@]3(C)CC[C@H]2C1(C)C | 79 | 40 | 65

Row | Compound | viability at 72 h, 10 µM [1] [%] | Survival [2] [%] | Survival [3] [%]
17 | CC(C)(C)OC(=O)NCCCCCCCC(=O)N[C@H]1CC[C@]2(C)[C@H]3C[C@@H](O)[C@@H]4[C@@H]([C@]5(C)CC[C@@H](C(C)(C)O)O5)CC[C@@]4(C)[C@]3(C)CC[C@H]2C1(C)C | 111 | 41 | 54
18 | CC(C)(O)[C@H]1CC[C@@](C)([C@H]2CC[C@]3(C)[C@@H]2[C@H](O)C[C@@H]2[C@@]4(C)CC[C@H](O)C(C)(C)[C@@H]4CC[C@]23C)O1 | 94 | 95 | 
19 | CC(C)(O)[C@H]1CC[C@@](C)([C@H]2CC[C@]3(C)[C@@H]2[C@H](O)C[C@@H]2[C@@]4(C)CC[C@H](NC(=O)c5ccccc5C(=O)O)C(C)(C)[C@@H]4CC[C@]23C)O1 | 105 | 85 | 96
20 | CC(C)(C)OC(=O)NCCCC(=O)N[C@H]1CC[C@]2(C)[C@H]3C[C@@H](O)[C@@H]4[C@@H]([C@]5(C)CC[C@@H](C(C)(C)O)O5)CC[C@@]4(C)[C@]3(C)CC[C@H]2C1(C)C | 94 | 44 | 90
21 | CCCC(=O)N[C@H]1CC[C@]2(C)[C@H]3C[C@@H](O)[C@@H]4[C@@H]([C@]5(C)CC[C@H](C(C)(C)O)O5)CC[C@@]4(C)[C@]3(C)CC[C@H]2C1(C)C | 103 | 55 | 89
22 | CC(C)(O)[C@@H]1CC[C@@](C)([C@H]2CC[C@]3(C)[C@@H]2[C@H](O)C[C@@H]2[C@@]4(C)CC[C@H](NC(=O)c5ccccc5O)C(C)(C)[C@@H]4CC[C@]23C)O1 | 96 | 36 | 61
23 | CC(C)(O)[C@H]1CC[C@@](C)([C@H]2CC[C@]3(C)[C@@H]2[C@H](O)C[C@@H]2[C@@]4(C)CC[C@H](NC(=O)c5ccccc5O)C(C)(C)[C@@H]4CC[C@]23C)O1 | 100 | 40 | 51
24 | CC(C)(O)[C@@H]1CC[C@@](C)([C@H]2CC[C@]3(C)[C@@H]2[C@H](O)C[C@@H]2[C@@]4(C)CC[C@H](NC(=O)c5ccccc5)C(C)(C)[C@@H]4CC[C@]23C)O1 | 116 | 48 | 90
25 | CC(C)(C)OC(=O)NCC(=O)N[C@H]1CC[C@]2(C)[C@H]3C[C@@H](O)[C@@H]4[C@@H]([C@]5(C)CC[C@@H](C(C)(C)O)O5)CC[C@@]4(C)[C@]3(C)CC[C@H]2C1(C)C | 96 | 42 | 61
26 | CC(C)(O)[C@H]1CC[C@@](C)([C@H]2CC[C@]3(C)[C@@H]2[C@H](O)C[C@@H]2[C@@]4(C)CC[C@H](NC(=O)c5ccccc5)C(C)(C)[C@@H]4CC[C@]23C)O1 | 101 | 39 | 59
27 | CC(C)(O)[C@H]1CC[C@@](C)([C@H]2CC[C@]3(C)[C@@H]2[C@H](O)C[C@@H]2[C@@]4(C)CC[C@H](NC(=O)c5cccnc5)C(C)(C)[C@@H]4CC[C@]23C)O1 | 87 | 49 | 55
28 | CCCCCCCC(=O)N[C@H]1CC[C@]2(C)[C@H]3C[C@@H](O)[C@@H]4[C@@H]([C@]5(C)CC[C@H](C(C)(C)O)O5)CC[C@@]4(C)[C@]3(C)CC[C@H]2C1(C)C | 70 | 39 | 56
29 | CC(C)(O)[C@H]1CC[C@@](C)([C@H]2CC[C@]3(C)[C@@H]2[C@H](O)C[C@@H]2[C@@]4(C)CC[C@H](NC(=O)CCCN)C(C)(C)[C@@H]4CC[C@]23C)O1 | 77 | 85 | 100
30 | CCCCCC(=O)N[C@H]1CC[C@]2(C)[C@H]3C[C@@H](O)[C@@H]4[C@@H]([C@]5(C)CC[C@H](C(C)(C)O)O5)CC[C@@]4(C)[C@]3(C)CC[C@H]2C1(C)C | 101 | 43 | 69
31 | CC(C)(O)[C@@H]1CC[C@@](C)([C@H]2CC[C@]3(C)[C@@H]2[C@H](O)C[C@@H]2[C@@]4(C)CC[C@H](NC(=O)CCCCCCCN)C(C)(C)[C@@H]4CC[C@]23C)O1 | 118 | 76 | 118

Source: ChEMBL document CHEMBL4325852, “Design, synthesis, and discovery of ocotillol-type amide derivatives as orally available modulators of P-glycoprotein-mediated multidrug resistance” (Eur J Med Chem, 2019)
